Among the data in ChEMBL document CHEMBL4513216, “Probing the Open Global Health Chemical Diversity Library for Multistage-Active Starting Points for Next-Generation Antimalarials” (ACS Infect Dis, 2020) are cytotoxicity values, retold here.

Each structure is given as a SMILES string.

This data set in a line: Toxicity liver stage against HepG2, at 10uM. The class given is cell-based. More on the design: test concentration 10 uM, cell line HepG2-A16-CD81EGFP. Conditions: human, HepG2-A16-CD81EGFP cells; read-out: INHIBITION
Summed up: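 Uninfected HepG2-A16-CD81EGFP cells, 3 × 10^3 per well, 1536-well, plated on prespotted compound at 10 μM final, parasite-free screening media added to match infected plates; puromycin 10 μM positive, DMSO 0.5% negative; run in parallel with 48 h PbLuc assay at 37 °C, 5% CO2; viability by CellTiter-Glo luminescence, normalized to controls.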
Turning to `COc1cccc2c3c(c(=O)[nH]c12)CC(C)(C)O3`, the cytotoxicity at 10 µM is -6.1%. Then `C/N=C1\c2cc3cc(OC)ccc3n2CCN1C`, with -10.1%. Regarding `CC(C)N[C@@H]1CO[C@H](CNC(=O)c2ccccc2)[C@H]1O`, the cytotoxicity at 10 µM is -5.73%. As for `CC(=O)N[C@H]1CCN2C(=O)[C@@H](Cc3c[nH]c4ccccc34)NC(=O)[C@H]12`, the cytotoxicity at 10 µM was -0.639%. The value for `COCCCNC(=O)c1cn(C(C)(C)C)c2ncccc12` was 0.0915%; that for `COc1ccc(C2SC(C)=Nc3c2c(=O)[nH]n3C2CCCC2)cc1O` (stereo unspecified) was 9.98%; that for `COc1ccc2nnc(CCCC(=O)NCc3ccccc3F)n2n1` was -0.524%. Take `O=c1cc2c(nn1CN1CCN(c3ccc(F)cc3)CC1)CCC2`: the cytotoxicity at 10 µM was -2.15%. Then `CO[C@@H]1CCN(C(=O)c2cc(C)on2)C[C@@H]1Cc1ccccc1`, with 1.11%. For the compound `COCC(=O)N1CCc2nc(C(=O)N(C)C)sc2CC1`, the cytotoxicity at 10 µM came to 15.5%. The value for `CCc1cnc(N2C[C@@H]3[C@@H](C(=O)NCC(C)C)CCS(=O)(=O)[C@@H]3C2)nc1` was -135%; that for `c1cncc(COCC2CN(Cc3ccco3)Cc3nccn3C2)c1` (stereo unspecified) was -157%.

Regarding `CCC(=O)N1CCC2(CC1)CC(NC(=O)N(C)C)c1cc(C)ccc12` (stereo unspecified), the cytotoxicity at 10 µM worked out at 8.39%.

Consider `Cc1noc([C@H]2CC[C@@H]3[C@@H](CCN3S(=O)(=O)C3CC3)O2)n1`, for which the cytotoxicity at 10 µM is -1.98%. Then `O=C(c1c[nH]cn1)N1CCCn2c(nnc2Cn2cccc2)C1`, with 0.399%. Then `COCCNC(=O)c1c(-n2cnnn2)sc2c1CCCC2`, with 3.51%; and `CN(C)CCNC(=O)CNC(=O)N1CCc2c([nH]c3ccc(Cl)cc23)C1`, with 7.36%. As for `COc1ccc2c(c1)CC(NC(=O)NCc1cccs1)CO2` (stereo unspecified), the cytotoxicity at 10 µM worked out at 7.52%. The value for `CC(C)N(C)C(=O)C1=NOC2(CCN(C(=O)c3ccc(Cl)cc3)C2)C1` (stereo unspecified) was -16.7%; that for `CCn1cc(CN(C)C(=O)c2cc(C(F)(F)F)n(C)n2)cn1` was 10.4%. Regarding `Cn1c(=O)n(C)c2nc(Cl)c(CC(=O)c3ccccc3)n2c1=O`, the cytotoxicity at 10 µM is -13.9%. Then `CNC(=O)Cc1n[nH]c(-c2cncc(Br)c2)n1`, with -4.97%; and `Cc1cc(C)n(CC(=O)N2CCC(c3nc(C(C)C)no3)CC2)n1`, with 9.1%; and `Cc1nc2[nH]cnc(Nc3cc(C)n(C)n3)c-2n1`, with 6.69%. The value for `CNC(=O)C1CN(C(=O)Cc2ccc(OC)cc2)Cc2cn(C)nc21` (stereo unspecified) was 2.99%; that for `c1cnc(Nc2cncc(C3CCCN(c4cnccn4)C3)n2)nc1` (stereo unspecified) was -8.74%; that for `CC(C)S(=O)(=O)CC(=O)N1CCCC(n2ccnc2)C1` (stereo unspecified) was 10.2%.

Consider `OCCCN1CCCC1c1ccc(Br)cc1` (stereo unspecified), for which the cytotoxicity at 10 µM came out at 2.94%. Take `CC(C)C(CCO)NC(=O)Nc1ccc(-c2csnn2)cc1` (stereo unspecified): the cytotoxicity at 10 µM is -10%. With `CCc1ncc(C(=O)N2CCN(c3nc(C)cc(OC)n3)CC2)s1`, the cytotoxicity at 10 µM is 1.1%. The value for `CC(NC(=O)NCCCn1ccnc1)c1nncn1C` (stereo unspecified) was 0.277%; that for `O=C(Cn1ccc(=O)[nH]c1=O)NCC1Cc2ccccc2O1` (stereo unspecified) was 3.74%; that for `CCn1nc(C)c(CNC(=O)NCC(C)(O)c2ccccc2)c1C` (stereo unspecified) was -7.12%. Then `CN(C)c1ccc(C(=O)N2CCCC2c2ccc(Cl)cc2)nn1` (stereo unspecified), with -10.7%. Then `CCOCCCNC(=O)Cc1cccc(F)c1`, with 12.1%. In the case of `COCCn1cc(C(=O)N2CCCC2c2ccc(F)cc2)ccc1=O` (stereo unspecified), the cytotoxicity at 10 µM was -0.12%. Turning to `O=C(NCC1CC1)c1cnc(-c2ccccc2)nc1`, the cytotoxicity at 10 µM worked out at 7.5%. The value for `Cc1cccc(CNC(=O)Nc2ccn(CCCC(=O)N(C)C)n2)c1` was 2%; that for `CC(Oc1ccccc1C(F)(F)F)C(=O)NCC(=O)N1CCCC1` (stereo unspecified) was 5.12%; that for `Cn1ccnc1COc1ccc(CSc2nnnn2C)cc1` was -0.613%. The value for `COCCSc1ccc(C(C)NC(=O)Nc2cn[nH]c2)cc1` (stereo unspecified) was 8.88%; that for `Cc1cn2nc(Sc3nnc(C(C)C)n3C)sc2n1` was 2.3%; that for `Brc1cccc(C2(CNCc3cc[nH]c3)CCOCC2)c1` was 8.95%. Then `CS(=O)(=O)NCC(=O)NC1(c2ccc(Cl)c(Cl)c2)CC1`, with -10.7%; and `O=C(CSCc1ccncc1)N(Cc1ccsc1)C1CC1`, with -11.2%; and `NC(=O)c1ccc(NC(=O)CCN2CCCC(N3CCCC3)C2)cc1` (stereo unspecified), with -8.59%. Consider `CCn1nc(C)cc1C(=O)N1C[C@@H]2C[C@@H](c3noc(C)n3)O[C@@H]2C1`, for which the cytotoxicity at 10 µM was found to be 8.06%. Then `NC(=O)N1CCc2ncc(CNC(=O)CC3CC3)n2CC1`, with 2.11%; and `CC(C)NC(=O)N1CCC2(CC1)Cc1ccccc1CN(C)C2=O`, with 5.55%; and `COCCN(C)C(=O)c1nc2c(s1)CCCN2c1ccc(C)nn1`, with -2.4%. Then `COCCN1CCN(Cc2ccoc2)Cc2cccnc21`, with -75%; and `O=C(NCc1ccncc1)C1=NOC2(CCCNC2)C1` (stereo unspecified), with 5.31%; and `CCN1CCC(CC(=O)NCc2cc(C)nn2C)CC1`, with -14.5%. Then `CN1CCC(Cc2noc(CCc3nc4ccccc4nc3O)n2)CC1`, with 7.23%; and `CNc1nc(C)cc(N2CCC(C(=O)O)(n3ccc(C(C)C)n3)CC2)n1`, with 1.52%; and `Cc1nc2c(c(=O)n1C)CN(C(=O)C1CCN(C(=O)C3CCC3)CC1)C2`, with -3.54%. With `O=C(c1ccc(S(=O)(=O)NCc2ccon2)cc1)N1CCCCCC1`, the cytotoxicity at 10 µM is 0.424%.

For `Cc1ccc(C2(O)CCN(C(=O)c3cccc(S(C)(=O)=O)c3)CC2)nc1`, the cytotoxicity at 10 µM was -5.3%.

Turning to `Cc1cc(C2CCCN2C(=O)Cn2c(C)cc(=O)c3ccccc32)on1` (stereo unspecified), the cytotoxicity at 10 µM is -9.02%. The value for `O[C@@]1(CNCC2(Cn3ccnc3)CC2)CCCN2CCCC[C@@H]21` was 5.09%; that for `CCCN1CC2(CCN(C)CC2)CC1C(=O)NCc1cc(C)nn1C` (stereo unspecified) was 0.318%; that for `Cc1ccc(CC2COc3ccccc3C2)c(N)n1` (stereo unspecified) was -7.12%. Then `CCCC1COCCN1Cc1ccc(S(=O)(=O)NC)cc1` (stereo unspecified), with -142%; and `Cc1cc(=O)[nH]c(CCNC(=O)C(c2ccc(F)cc2)N(C)C)n1` (stereo unspecified), with -9.78%.

On to `CC(C)c1cc(N2CCC(N)CC2)n2nccc2n1`, for which the cytotoxicity at 10 µM is -18.1%. Then `CC(C)C(NC(=O)NCCNc1ncccn1)c1cccs1` (stereo unspecified), with 2.71%; and `CN(C)c1cc(CNc2cncc(-n3cccn3)n2)ccn1`, with 6.26%. Then `O=C(CC(F)(F)F)Nc1cc(F)ccc1OCC1CCCO1` (stereo unspecified), with 5.48%; and `O=C(CCCc1ccccc1)N1CCC(Nc2cccnn2)CC1`, with -5.89%; and `Cc1ccc(C(=O)N2CCN(CCc3ccccc3)CC2)c(=O)[nH]1`, with -7.1%. Then `COc1ccc(CNCC2CNc3cc(C)nn3C2)cn1` (stereo unspecified), with -16.5%. In the case of `CC(C)c1n[nH]c(C2CN(C(=O)c3ccnc(C4CC4)n3)CCO2)n1` (stereo unspecified), the cytotoxicity at 10 µM is -12.6%. Regarding `CC(=O)Nc1nc(C(=O)NC(C)c2ccncc2)cs1` (stereo unspecified), the cytotoxicity at 10 µM is -6.5%.

Turning to `Cc1cc(C[S+]([O-])CC(=O)NCC(C)C)no1` (stereo unspecified), the cytotoxicity at 10 µM was -4.17%.

With `CCc1nc(C2CCCN2CC(=O)Nc2c(C)n[nH]c2C)no1` (stereo unspecified), the cytotoxicity at 10 µM is -3.79%. Then `CCOc1ccc(Cl)c(C(=O)N2CCN(C(=O)c3ccoc3C)CC2)n1`, with -6.69%; and `CNC(=O)NC(=O)CN1CCC(c2cccc(F)c2)C1` (stereo unspecified), with -8.75%. The value for `CC1c2ncc(COc3cccnc3)n2CCN1C(=O)C1=CCCCC1` (stereo unspecified) was 3.39%; that for `COCc1nn(C(C)C)c2c1CCN(Cc1ccc(C)s1)C2` was -5.82%. Then `CCN1CCn2c(C)cnc2C12CCN(C(=O)COC)CC2`, with 6.5%.

As for `O=C1C[C@H]2[C@@H](CCN2C(=O)c2ccoc2)N1CCN1CCOCC1`, the cytotoxicity at 10 µM was -5.26%.

`COCC1CN(Cc2ccoc2)Cc2nnn(C)c21` (stereo unspecified): the cytotoxicity at 10 µM was -3.73%. The value for `Cc1cccc(CN2CCCC3(CCC(=O)N3CCN(C)C)CC2)n1` (stereo unspecified) was -0.891%; that for `O=C1N(c2ccsc2)CCC12CCCN(Cc1ccccn1)C2` (stereo unspecified) was 2.03%. Then `CC1=N[C@@]2(CC[C@@H]3CN(CC(=O)N(C)C)C[C@@H]32)C(=O)N1CC(C)C`, with 9.66%; and `COCCN1CCC2(COCc3cnc(N(C)C)nc32)C1` (stereo unspecified), with 1.39%. For `Cn1cc(CN2CCn3cc(Cn4cccn4)nc3C2)cn1`, the cytotoxicity at 10 µM was found to be 4.49%. The value for `O=C(NCC1CC1)C1CCC2(CCN(C(=O)c3ccncc3)CC2)O1` (stereo unspecified) was -0.0368%.

As for `COC[C@H]1CC[C@@H]2[C@@H](CCN2Cc2ccco2)O1`, the cytotoxicity at 10 µM was -137%. Then `COCc1ncn2c1CN(C(=O)c1ccc3ccccc3n1)CC2`, with 8.42%; and `OC(CN1CCN(Cc2cc(F)ccc2F)CC1)C1CC1` (stereo unspecified), with 0.353%; and `Cc1cnc(N2CCn3c(CN4CCOCC4)nnc3C2)nc1`, with -153%. The value for `CCc1ncnc2c1CCN(Cc1ccc3c(c1)OCO3)CC2` was -139%; that for `CN(C)C(=O)N1C[C@H](Oc2ccccn2)[C@H]2OCCC[C@H]21` was 6.07%. Then `Cc1cccc(CN2CC[C@@H]3[C@@H]2CCN3C(=O)c2cc(C)oc2C)n1`, with -4.42%; and `O=C(Cn1c(=O)[nH]c2cn(-c3ccccc3)c(=O)n21)NC1CCCCC1`, with -0.2%.
